Bioassay records from PubChem.
KCNK9 block: human KCNK9 channel inhibition. actives 1.2% (n = 310,000). B-score at 10 µM. AID 488922. HEK293 KCNK9, FluxOR thallium flux fluorescence; active compounds read low;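 active means ratio B-score over 3 SD below the library mean, with starting fluorescence within 5 SD of its mean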;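 further: negative B-score means less thallium flux so channel inhibition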
hERG protect: shields human hERG channel from block by proarrhythmic agents. CHO-hERG, FluxOR thallium flux, dofetilide IC70 present. activation (rescue from dofetilide block), less the hit threshold, % at 10 µM. Q12809. actives 0.51% (n = 310,000);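 active means activation above the mean of controls blocked by dofetilide plus 5 SD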;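 further: thallium influx through hERG after potassium depolarization seen as dye fluorescence rise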
KCNQ1 block: inhibitors of human KCNQ1 potassium channel | CHO-K1 KCNQ1, FluxOR thallium flux fluorescence; active compounds read high | actives 1.3% (n = 310,000) | P51787 | AID 2642 | B-score at 10 µM;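 active means compounds whose thallium flux B-score, printed positive for inhibition, exceeds three library SD while starting fluorescence stays within three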;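 further: channel opened by potassium depolarization with thallium stimulus after 20 min compound exposure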
KCNK3 block: human KCNK3 channel inhibition, primary screen | O14649 | CHO-KCNK3 thallium flux, FluxOR fluorescence; active compounds read low | B-score at 10 µM | actives 0.84% (n = 340,000);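 active means B-score under library mean minus 4 SD, starting fluorescence ratio at most library mean plus 5 SD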;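 further: more negative B-score means stronger inhibition of thallium flux through KCNK3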
KCNQ1 act: human KCNQ1 channel potentiation or activation | P51787 | CHO-K1 KCNQ1, thallium flux FluxOR fluorescence; active compounds read high | actives 0.35% (n = 310,000) | B-score at 10 µM;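 active means fluorescence ratio B-score, a plate-corrected score, at least three library SD, with initial intensity B-score within 5 SD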
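Assay system: CHO-K1 cells stably expressing KCNQ1. Medium: assay buffer for compound exposure, DMSO matched across wells. Timing: 37 °C overnight plating, 90-min dark dye load, 20-min compound pretreatment. Signal: kinetic FluxOR fluorescence, 10 s baseline plus 110 s post-stimulus.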
Kir21 block: Kir2.1 (mouse) channel inhibition | HEK293-Kir2.1, FluxOR thallium flux fluorescence; active compounds read low | P35561 | B-score at 10 µM | actives 0.85% (n = 310,000);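 active means fluorescence ratio B-score at or below minus 3 SD of library scores, with starting-brightness B-score within 2 SD, cut at about -4.2 in these data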;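 further: channel flux triggered by added potassium and thallium sulfate stimulus; B-score of peak minus minimum fluorescence over baseline after thallium stimulus; more negative B-score means stronger Kir2.1 block with less thallium influx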
Target sequence (P35561 whole entry, looked up): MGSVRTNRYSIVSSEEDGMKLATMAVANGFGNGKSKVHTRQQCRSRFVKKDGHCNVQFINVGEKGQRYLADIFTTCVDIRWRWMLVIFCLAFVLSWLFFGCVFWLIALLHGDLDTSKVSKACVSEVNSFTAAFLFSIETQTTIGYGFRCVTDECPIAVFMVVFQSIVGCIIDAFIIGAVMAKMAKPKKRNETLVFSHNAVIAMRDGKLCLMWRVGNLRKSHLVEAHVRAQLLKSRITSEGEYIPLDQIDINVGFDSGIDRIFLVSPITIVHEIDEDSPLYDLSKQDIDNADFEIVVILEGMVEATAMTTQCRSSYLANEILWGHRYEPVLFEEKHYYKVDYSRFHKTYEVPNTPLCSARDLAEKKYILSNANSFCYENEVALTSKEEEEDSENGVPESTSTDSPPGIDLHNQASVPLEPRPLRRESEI
KCNQ1 block val: confirmation of human KCNQ1 potassium channel inhibitors; shares compounds with KCNQ1 block; actives 93% (n = 1,600); KCNQ1 cell line, FluxOR thallium flux fluorescence; inhibition, % at 10 µM;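 active means primary screen active, with duplicate mean exceeding buffer control mean plus 3 SD of buffer wells, cut at about 28% in these data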;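 further: 0% = buffer control ratio and 100% = XE991 inhibitor control ratio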
CHO KCNQ1 ctr: KCNQ1 inhibitor counter-screen hit in parental CHO cells; shares compounds with KCNQ1 block; parental CHO-K1, FluxOR thallium flux fluorescence ratio; active compounds read low; zero means no signal rise above baseline; fluorescence ratio (Tl flux) at 10 µM; actives 21% (n = 1,600);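 active means mean of duplicate thallium-flux fluorescence ratios in parental host cells more than 5 SD below the buffer control mean, cut at about 0.38 in these data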;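 further: ratio is peak minus minimum fluorescence divided by baseline fluorescence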
KCNQ1 ephys val: human KCNQ1 inhibition validated by electrophysiology. shares compounds with KCNQ1 block. KCNQ1-CHO cells, automated patch clamp current. calls only at 10 µM. actives 20% (n = 490). AID 624120;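 active means KCNQ1 current drop exceeding 3 SD of negative control wells, seen in both duplicate runs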;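 further: steady state current during a 2 s step from -80 to +40 mV; negative values mean current inhibition and positive values mean potentiation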
KCNQ2 inh: rat KCNQ2 inhibition in KCNQ1 inhibitor specificity screen. shares compounds with KCNQ1 block. KCNQ2 cells, FluxOR thallium flux fluorescence. inhibition, % at 10 µM. actives 71% (n = 1,600). AID 651746;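 active means mean percent inhibition of the KCNQ2 thallium signal more than 5 SD above the buffer-only control wells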;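 further: KCNQ2 expressed in CHO cells; 0% = buffer control wells and 100% = XE-991 inhibitor control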
KCNQ1-KCNE1 inh: human KCNQ1/KCNE1 inhibition in KCNQ1 specificity screen. shares compounds with KCNQ1 block. KCNQ1/KCNE1 cells, FluxOR thallium flux fluorescence. inhibition, % at 10 µM. actives 77% (n = 1,600). AID 652147;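 active means mean percent inhibition of duplicate wells above the buffer-only control mean plus 3 SD of those controls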;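 further: 0% = buffer only wells and 100% = XE-991 inhibitor control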
* = called active by the depositor; i = inactive; nt = no result shown; + = active, no number. This is a sample that favours compounds with a hit; in the whole collection about 3.7% have one here.

SMILES	KCNK9 block	hERG protect	KCNQ1 block	KCNK3 block	KCNQ1 act	Kir21 block	KCNQ1 block val	CHO KCNQ1 ctr	KCNQ2 inh	KCNQ1-KCNE1 inh	others
Oc1ccc(Br)cc1C1Nc2ccccc2S1 (centres undefined)	i	-8	i	i	i	0.7	nt	nt	nt	nt
COc1ccc(C(=O)OCC(=O)N(C)C2CCS(=O)(=O)C2)cc1Br (centres undefined)	nt	nt	nt	i	nt	nt	nt	nt	nt	nt
O=C(Cc1cccc2ccccc12)Nc1ccccc1	i	-7	i	i	i	-1.1	nt	nt	nt	nt
CCn1c(-c2cc(-c3cccc(OC)c3)nc3ccccc23)n[nH]c1=S	i	-12	6*	i	i	0.91	80*	0.47	i	95%*
COC(=O)c1ccc([C@H](NC(=O)c2ccco2)[C@]2(C)C[C@H]2C2CCCCC2)cc1	i	-7	6*	i	i	-0.17	122*	0.34*	107%*	168%*
CN(C(=O)CSc1ncnc2scc(-c3ccccc3)c12)C1CCS(=O)(=O)C1 (centres undefined)	i	-9	i	i	i	-0.44	nt	nt	nt	nt
N#Cc1c(-c2cccs2)nc(SCc2ccc(Cl)cc2)[nH]c1=O	i	-12	8*	i	i	-0.17	0	0.56	i	i
Cc1ccccc1OCC(=O)OCC(=O)c1c[nH]c2ccccc12	nt	nt	nt	i	nt	nt	nt	nt	nt	nt
Clc1ccc(-c2nc(N3CCCCC3)nc3ccccc23)cc1	i	-7	8*	i	i	1.5	132*	0.44	85%*	197%*	KCNQ1 ephys val=+
Clc1cccc(Cl)c1/C=C/c1nc2ccccc2[nH]1	i	-19	14*	-8.8*	i	-0.48	121*	0.46	93%*	130%*
O=C(CCN1CCOCC1)c1ccc2c(c1)OCCO2	i	-15	8*	i	i	-1	64*	0.36*	i	60%*
COc1c(N)c2c(c([N+](=O)[O-])c1OC)C(=O)OC2	nt	nt	nt	i	nt	nt	nt	nt	nt	nt
Nc1c([N+](=O)[O-])c(=O)oc2ccccc12	i	-6	i	i	i	-1.1	nt	nt	nt	nt
Cc1cc(C(=O)OCC(=O)NCCCN2CCCC2=O)c2ccccc2n1	i	-9	11*	i	i	0.04	0	0.51	i	73%*
CC(C)c1ccc(NC(=S)NCc2ccc3c(c2)OCO3)cc1	i	-15	8*	i	i	1.8	82*	0.51	i	61%*
Cc1ccc(/C=C/C(=O)c2ccc(N3CCOCC3)cc2)s1	i	-5	i	i	i	0.37	nt	nt	nt	nt
CCOC(=O)C1=C(CC)Nc2ccccc2N=C1NC(=O)Nc1ccc(Cl)c(Cl)c1	-6.9*	-4	11*	i	i	1.9	116*	0.52	i	i	KCNQ1 ephys val=i
CN(C)c1ccc(C(=O)Nc2nc3c(s2)CCCC3)cc1	i	-18	i	i	i	-3.3	nt	nt	nt	nt
Cc1ccc(NC(=O)NN2CCN(C)CC2)cc1C	i	-10	i	i	i	-0.26	nt	nt	nt	nt
COC(=O)c1cc(CNC(=O)c2sccc2-c2ccccc2)ccc1OC	i	-7	i	i	i	-0.24	nt	nt	nt	nt
COc1cccc(C2C(=O)N(C3CCCCC3)CC(=O)N2Cc2ccc(F)cc2)c1 (centres undefined)	i	-19	6*	i	i	-0.09	54*	0.45	93%*	42%*
O=C(NCc1ccc2c(c1)OCO2)C1CCCN1S(=O)(=O)c1ccc(Cl)cc1 (centres undefined)	i	-12	i	i	i	-1.9	nt	nt	nt	nt
COc1ccc(Cl)cc1N(C(=O)c1ccco1)C(C(=O)NC1CCCC1)c1ccco1 (centres undefined)	i	-4	i	i	i	-1.3	nt	nt	nt	nt
CCC(C(=O)OCC(=O)Nc1cc(Cl)cc(Cl)c1)c1ccccc1 (centres undefined)	i	-3	11*	i	i	0.03	114*	0.34*	114%*	52%*
O=S1(=O)N=C(N(Cc2cccs2)c2ccc(O)cc2)c2ccccc21	i	-10	i	i	i	-2.8	nt	nt	nt	nt
SMILES	KCNK9 block	hERG protect	KCNQ1 block	KCNK3 block	KCNQ1 act	Kir21 block	KCNQ1 block val	CHO KCNQ1 ctr	KCNQ2 inh	KCNQ1-KCNE1 inh	others
O=S(=O)(NCCNc1ncc(C(F)(F)F)cc1Cl)C(F)(F)F	i	-14	6*	i	i	-0.02	40*	0.47	i	i
C=CCn1c(O)c(N=NC(=O)c2ccccc2NS(=O)(=O)c2cccs2)c2ccccc21	i	-10	i	i	i	0.04	nt	nt	nt	nt
CC(=O)N1CCCC1(C(=O)O)c1ccccc1 (centres undefined)	i	-4	i	i	i	0.01	nt	nt	nt	nt
Fc1ccc(CNC(=S)Nc2ccc(OC(F)F)cc2)cc1	i	-8	7*	i	i	-0.15	56*	0.5	i	40%*
O=C(Nc1ccc(C(F)(F)F)cc1)c1ccccc1Br	i	-5	i	i	i	-1.6	nt	nt	nt	nt
C=CCC1(/C=N/O)CCOC(C)(C)C1 (centres undefined)	i	-6	i	i	i	0.9	nt	nt	nt	nt
CCOC(=O)C(C(=O)OCC)c1cc(Br)c2noc3c2c1C(=O)c1ccccc1-3	i	-26	16*	i	i	-4.7	183*	0.15*	i	i
Cc1ccc(CN=C(Nc2ccccc2)NC2CCCCC2)cc1	i	-4	9*	i	i	-6.5*	68*	0.53	i	41%*
Cc1cccc(C(=O)OC(C)C(=O)Nc2ccc(S(=O)(=O)N3CCCC3)cc2)c1O (centres undefined)	i	-18	10*	i	i	0.92	136*	0.38*	117%*	178%*
